Screens: PubChem, Johns Hopkins Ion Channel Center
KCNK9 inh: KCNK9 potassium channel inhibitors, primary screen, HEK293 cells, thallium flux; B-score at 10 µM; actives 1.2% (n = 310,000); FluxOR thallium flux fluorescence; hits give low values; Potassium channel subfamily K member 9 (Homo sapiens), Q9NPC2;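 active = ratio B-score over 3 SD below the library mean, with starting fluorescence within 5 SD of its mean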;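 note: negative B-score means less thallium flux so channel inhibition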
KCNQ1 act: potentiators or activators of KCNQ1 channel, primary screen, cell-based, thallium flux, high-throughput. Potassium voltage-gated channel subfamily KQT member 1 (Homo sapiens), P51787. CHO-K1 KCNQ1, thallium flux FluxOR fluorescence; hits give high values. B-score at 10 µM. actives 0.35% (n = 310,000). AID 2648, 2010;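 active = fluorescence ratio B-score, a plate-corrected score, at least three library SD, with initial intensity B-score within 5 SD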
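Assay system: CHO-K1 cells stably expressing KCNQ1. Medium: assay buffer for compound exposure, DMSO matched across wells. Timing: 37 °C overnight plating, 90-min dark dye load, 20-min compound pretreatment. Signal: kinetic FluxOR fluorescence, 10 s baseline plus 110 s post-stimulus.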
KCNK3 inh: human KCNK3 channel inhibitors, primary screen, CHO cells, FluxOR thallium flux, B-score; Potassium channel subfamily K member 3 (Homo sapiens), O14649; B-score at 10 µM; actives 0.84% (n = 340,000); FluxOR fluorescence; hits give low values;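 active = B-score under library mean minus 4 SD, starting fluorescence ratio at most library mean plus 5 SD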;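 note: more negative B-score means stronger inhibition of thallium flux through KCNK3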
hERG protect: hERG rescue from dofetilide block, primary screen, cell-based, CHO-hERG, FluxOR thallium flux, dofetilide IC70; Voltage-gated inwardly rectifying potassium channel KCNH2 (Homo sapiens), Q12809; dofetilide IC70 present; activation (rescue from dofetilide block), less the hit threshold, % at 10 µM; actives 0.51% (n = 310,000);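 active = activation above the mean of controls blocked by dofetilide plus 5 SD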;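 note: thallium influx through hERG after potassium depolarization seen as dye fluorescence rise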
KCNQ1 inh: inhibitors of human KCNQ1 channel, primary screen, cell-based, thallium flux, high-throughput | Potassium voltage-gated channel subfamily KQT member 1 (Homo sapiens), P51787 | CHO-K1 KCNQ1, FluxOR thallium flux fluorescence; hits give high values | B-score at 10 µM | actives 1.3% (n = 310,000) | AID 2642, 2010;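 active = compounds whose thallium flux B-score, printed positive for inhibition, exceeds three library SD while starting fluorescence stays within three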;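 note: channel opened by potassium depolarization with thallium stimulus after 20 min compound exposure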
Kir21 inh: inhibitors of mouse Kir2.1 inward-rectifier potassium channel | HEK293-Kir2.1, FluxOR thallium flux fluorescence; hits give low values | B-score at 10 µM | actives 0.85% (n = 310,000) | AID 1672, 2009;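 active = fluorescence ratio B-score at or below minus 3 SD of library scores, with starting-brightness B-score within 2 SD, cut at about -4.2 in these data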;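 note: channel flux triggered by added potassium and thallium sulfate stimulus; B-score of peak minus minimum fluorescence over baseline after thallium stimulus; more negative B-score means stronger Kir2.1 block with less thallium influx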
KCNQ1 inh valid: KCNQ1 potassium channel inhibitors, confirmation, cell-based, Tl flux, duplicate. shares compounds with KCNQ1 inh. KCNQ1 cell line, FluxOR thallium flux fluorescence. inhibition, % at 10 µM. actives 93% (n = 1,600). AID 588353, 2011;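 active = primary screen active, with duplicate mean exceeding buffer control mean plus 3 SD of buffer wells, cut at about 28% in these data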
CHO Tl flux: thallium flux effects in parental CHO cells, counter-screen for KCNQ1 inhibitor project, cell-based, Tl flux. shares compounds with KCNQ1 inh. parental CHO-K1, FluxOR thallium flux fluorescence ratio; hits give low values; zero means no signal rise above baseline. fluorescence ratio (Tl flux) at 10 µM. actives 21% (n = 1,600). AID 588366, 2011;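 active = mean of duplicate thallium-flux fluorescence ratios in parental host cells more than 5 SD below the buffer control mean, cut at about 0.38 in these data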;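 note: ratio is peak minus minimum fluorescence divided by baseline fluorescence; actives read low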
KCNQ1 APC inh: KCNQ1 channel inhibitors, confirmation, orthogonal assay, cell-based, automated electrophysiology; shares compounds with KCNQ1 inh; calls only at 10 µM; AID 624120, 2012; KCNQ1-CHO cells, automated patch clamp current; actives 20% (n = 490);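 active = KCNQ1 current drop exceeding 3 SD of negative control wells, seen in both duplicate runs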;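 note: steady state current during a 2 s step from -80 to +40 mV; negative values mean current inhibition and positive values mean potentiation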
KCNQ2 inh: KCNQ2 channel inhibition, selectivity assay for KCNQ1 inhibitor project, cell-based; KCNQ2 cells, FluxOR thallium flux fluorescence; actives 71% (n = 1,600); shares compounds with KCNQ1 inh; inhibition, % at 10 µM;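 active = mean percent inhibition of the KCNQ2 thallium signal more than 5 SD above the buffer-only control wells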;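 note: KCNQ2 expressed in CHO cells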
Target sequence (O88943 whole entry, looked up): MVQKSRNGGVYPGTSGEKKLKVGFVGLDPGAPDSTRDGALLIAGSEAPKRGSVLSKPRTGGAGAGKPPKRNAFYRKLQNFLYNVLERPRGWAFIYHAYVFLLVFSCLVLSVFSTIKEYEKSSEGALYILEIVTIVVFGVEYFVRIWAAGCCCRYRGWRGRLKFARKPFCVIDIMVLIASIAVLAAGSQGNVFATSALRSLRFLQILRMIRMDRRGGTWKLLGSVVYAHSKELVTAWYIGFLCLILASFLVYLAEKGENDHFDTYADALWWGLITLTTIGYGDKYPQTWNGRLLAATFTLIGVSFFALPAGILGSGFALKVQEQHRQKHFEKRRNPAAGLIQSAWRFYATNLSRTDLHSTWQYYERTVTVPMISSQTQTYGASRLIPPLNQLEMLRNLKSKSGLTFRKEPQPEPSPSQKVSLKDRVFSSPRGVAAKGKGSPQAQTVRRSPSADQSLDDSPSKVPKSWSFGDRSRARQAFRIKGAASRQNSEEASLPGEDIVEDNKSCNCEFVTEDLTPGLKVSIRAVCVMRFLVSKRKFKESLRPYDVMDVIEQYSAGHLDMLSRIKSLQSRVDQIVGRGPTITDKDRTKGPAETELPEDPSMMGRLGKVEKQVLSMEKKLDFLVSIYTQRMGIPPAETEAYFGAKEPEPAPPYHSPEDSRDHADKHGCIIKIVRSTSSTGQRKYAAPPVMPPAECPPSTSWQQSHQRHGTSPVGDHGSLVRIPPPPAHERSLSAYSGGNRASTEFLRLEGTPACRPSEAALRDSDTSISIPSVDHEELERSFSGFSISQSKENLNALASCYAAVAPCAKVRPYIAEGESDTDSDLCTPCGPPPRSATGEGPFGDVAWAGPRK
KCNQ1-KCNE1 inh: KCNQ1/KCNE1 channel inhibition, selectivity assay for KCNQ1 inhibitor project, CHO-K1 cells, thallium flux, FluxOR | actives 77% (n = 1,600) | AID 652147, 2013 | shares compounds with KCNQ1 inh | inhibition, % at 10 µM | FluxOR thallium flux fluorescence;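 active = mean percent inhibition of duplicate wells above the buffer-only control mean plus 3 SD of those controls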
KCNK9 inh conf: KCNK9 potassium channel inhibitors, confirmation, HEK293 cells, thallium flux, duplicate. shares compounds with KCNK9 inh. FluxOR thallium flux fluorescence. inhibition, % at 10 µM. actives 43% (n = 4,900);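 active = thallium signal inhibited by more than 5 SD of the compound-free buffer control wells, on both duplicate plates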
Kir2-1 spec: mouse Kir2.1 channel inhibition, confirmation, selectivity assay for KCNK9 modulator project, cell-based, HEK293, thallium flux. shares compounds with KCNK9 inh. Kir2.1 cells, FluxOR thallium flux fluorescence. inhibition, % at 10 µM. actives 4% (n = 4,900). AID 492993, 2010;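 active = thallium signal drop more than 5 SD beyond the mean of the no-compound control wells, seen in both duplicate plates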;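 note: signal is fluorescence rise after thallium addition divided by baseline fluorescence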
KCNK9 uninduced: thallium flux in non-induced HEK293 cells, confirmation, counter-screen for KCNK9 inhibitor project, cell-based, second counter screen, non-induced KCNK9-HEK293; FluxOR thallium flux; actives 40% (n = 4,900); shares compounds with KCNK9 inh; inhibition, % at 10 µM;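 active = thallium signal drop beyond 5 SD of the untreated control mean, on both duplicate plates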
KCNK3 confirm: retest of human KCNK3 channel inhibitors, confirmation, CHO cells, FluxOR thallium flux, triplicate; shares compounds with KCNK3 inh; FluxOR fluorescence; 0% buffer, 100% carvedilol maximal block; ratio percent of control, % at 10 µM; actives 99% (n = 2,400);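 active = ratio percent of control, averaged over triplicates, above buffer control mean plus 5 SD, cut at about 64% in these data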;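 note: ratio is the fluorescence rise from min to max over baseline after thallium stimulus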
KCNK3 noninduced: thallium flux inhibition in non-induced cells, primary screen, counter-screen for KCNK3 inhibitor project, cell-based, non-induced KCNK3 line, FluxOR thallium, triplicate; shares compounds with KCNK3 inh; non-induced KCNK3 parental cells; hits give low values; thallium flux ratio (lower = more inhibition) at 10 µM; actives 40% (n = 2,400); AID 651747, 2012;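 active = thallium flux ratio, averaged over three wells, more than 5 SD below the buffer control mean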;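 note: host cells are CHO cells without KCNK3 induction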
Of the large screens only hits and unclear results are named; the others gave an inactive call (follow-up assays come after a bar, where shown). Most compounds without a hit are left out; they make up all but 3.7% or so of the library.

CN(C)NC(=S)NC(=O)C12CC3CC(CC(C3)C1)C2	none
CCCCNC(=S)N1CCn2cccc2C1c1ccc(F)cc1 (stereo not given)	KCNK9 inh -14, KCNK3 inh -9.7, KCNQ1 inh 6 | KCNQ1 inh valid 92 | CHO Tl flux inactive | KCNQ1 APC inh inactive | KCNQ2 inh 81% | KCNQ1-KCNE1 inh 70% | KCNK9 inh conf 56% | Kir2-1 spec inactive | KCNK9 uninduced 41% | KCNK3 confirm 134 | KCNK3 noninduced 0.15
COc1ccc(CSC(=N)N)cc1[N+](=O)[O-]	none
CCOC(=O)C1CCN(c2c(C(=O)c3ccccc3)cnc3ccc(CC)cc23)CC1	KCNK9 inh -11, KCNK3 inh -12, KCNQ1 inh 7 | KCNQ1 inh valid 134 | CHO Tl flux inactive | KCNQ2 inh 128% | KCNQ1-KCNE1 inh 192% | KCNK9 inh conf 28% | Kir2-1 spec inactive | KCNK9 uninduced 34% | KCNK3 confirm 110 | KCNK3 noninduced inactive
C(=C\c1ccccc1)/CN1CCN(c2ncnc3c2oc2ccccc23)CC1	KCNK3 inh -13, KCNQ1 inh 7 | KCNQ1 inh valid 150 | CHO Tl flux 0.31 | KCNQ2 inh 135% | KCNQ1-KCNE1 inh 178%
COc1cc(C(=O)NCC(c2cccs2)N2CCOCC2)cc(OC)c1OC (stereo not given)	none
COc1ccc(C)cc1S(=O)(=O)N1CCN(C)CC1c1ccccc1 (stereo not given)	none (no result: KCNK9 inh, KCNQ1 act, hERG protect, KCNQ1 inh, Kir21 inh)
Cc1csc2c(N3CCN(C(=O)c4ccc(C(C)(C)C)cc4)CC3)ncnc12	KCNK3 inh -9.8, KCNQ1 inh 9 | KCNQ1 inh valid 138 | CHO Tl flux 0.3 | KCNQ2 inh 137% | KCNQ1-KCNE1 inh 170% | KCNK3 confirm 130 | KCNK3 noninduced inactive
N#Cc1c(NC(=O)COC(=O)c2nccnc2N)sc2c1CCCC2	none
CC(Cc1cccs1)NC(=O)Nc1cccc(Cl)c1 (stereo not given)	KCNK9 inh -18, KCNK3 inh -11, KCNQ1 inh 9 | KCNQ1 inh valid 127 | CHO Tl flux inactive | KCNQ1 APC inh active | KCNQ2 inh inactive | KCNQ1-KCNE1 inh 71% | KCNK9 inh conf 53% | Kir2-1 spec inactive | KCNK9 uninduced 32% | KCNK3 confirm 109 | KCNK3 noninduced inactive
O=C(Nc1ccc(OC(F)F)c(Cl)c1)Nc1ccc2c(c1)OCO2	KCNQ1 inh 7 | KCNQ1 inh valid 83.5 | CHO Tl flux inactive | KCNQ2 inh inactive | KCNQ1-KCNE1 inh inactive
CCOC(=O)c1cc2c(ccn2C)n1Cc1ccc(Cl)cc1	KCNK9 inh -11, KCNK3 inh -9.7, KCNQ1 inh 6 | KCNQ1 inh valid 110 | CHO Tl flux 0.37 | KCNQ2 inh 68% | KCNQ1-KCNE1 inh 116% | KCNK9 inh conf 42% | Kir2-1 spec inactive | KCNK9 uninduced 37% | KCNK3 confirm 136 | KCNK3 noninduced 0.13
c1ccc(-c2noc(CSc3nnnn3-c3ccccc3)n2)cc1	KCNQ1 inh 6 | KCNQ1 inh valid 60 | CHO Tl flux inactive | KCNQ2 inh 62% | KCNQ1-KCNE1 inh 74%
CCOC(=O)C1CCN(S(=O)(=O)c2ccc3[nH]c4c(c3c2)CCCC4)CC1	KCNQ1 inh 6 | KCNQ1 inh valid 102 | CHO Tl flux inactive | KCNQ1 APC inh active | KCNQ2 inh 67% | KCNQ1-KCNE1 inh 102%
COc1ccc(NC(=S)N(CCCN2CCCC2)Cc2cccn2Cc2ccc(Cl)cc2)cc1Cl	none
